High-throughput results (PubChem)
Only some compounds are listed: those with a hit (about 5.8% of all), similar ones and a draw of the others.
NCF1 inh: p47phox/p22phox peptide binding inhibitors, primary screen, biochemical, uHTS, NADPH oxidase regulatory subunit | Neutrophil cytosol factor 1 (Homo sapiens), P14598 | fluorescence polarization, 2 h | inhibition, % at 24.7 µM | 220,000 tested, 0.53% active;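 active means inhibition above about 30%, limit read from the data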;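 further: 0% = p47phox with labelled peptide and 100% = labelled peptide alone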
RBBP9 inh: human RBBP9 inhibitors, primary screen, biochemical, fluorescence polarization, FP-Rh probe, HTS; Serine hydrolase RBBP9 (Homo sapiens), O75884; recombinant RBBP9; inhibition, % at 7.94 µM; 220,000 tested, 0.2% active; AID 1515, 2009;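 active means inhibition above the campaign mean of all tested compounds plus 3 SD, cut at about 14% in these data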;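 further: plate controls were DMSO wells with RBBP9 for no effect and wells lacking RBBP9 protein for full effect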
Target sequence (O75884 whole entry, looked up): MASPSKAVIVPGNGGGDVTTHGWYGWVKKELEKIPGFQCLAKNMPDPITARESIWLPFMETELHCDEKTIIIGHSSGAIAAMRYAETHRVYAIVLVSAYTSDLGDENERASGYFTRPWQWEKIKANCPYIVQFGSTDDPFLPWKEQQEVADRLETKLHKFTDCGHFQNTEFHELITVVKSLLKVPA
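Assay system: recombinant human RBBP9; Reagent: Serine-hydrolase probe FP-Rh, 375 nM pre-mixing; Doses: 7.94 µM single dose, 0.794% DMSO; Incubation: 30 min then 45 min, 25 °C; Detection: fluorescence polarization (mP), excitation 525 nm, emission 598 nm; Evaluation: percent inhibition from mP, scaled between DMSO and no-protein wells.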
14-3-3 Bad PPI: inhibitors of 14-3-3 zeta/Bad binding, primary screen, biochemical, TR-FRET, bovine 14-3-3 zeta; TR-FRET 14-3-3zeta/Dy647-pBad peptide displacement, 1 h; inhibition, % at 21.7 µM; 220,000 tested, 0.71% active;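 active means inhibition above about 70%, limit read from the data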;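 further: 0% = full 14-3-3 plus peptide FRET controls and 100% = background without 14-3-3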
Target sequence (P63103 whole entry, looked up): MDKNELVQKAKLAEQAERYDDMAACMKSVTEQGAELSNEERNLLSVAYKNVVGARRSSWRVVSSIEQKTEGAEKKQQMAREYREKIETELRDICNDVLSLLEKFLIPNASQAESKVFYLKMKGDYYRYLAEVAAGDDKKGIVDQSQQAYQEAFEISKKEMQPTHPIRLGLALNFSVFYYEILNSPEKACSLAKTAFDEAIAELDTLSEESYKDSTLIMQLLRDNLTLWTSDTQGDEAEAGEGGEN
KCC2 mod: KCC2 cotransporter modulators, thallium flux, primary screen, cell-based, HEK293 KCC2, FluoZin-2 fluorescence, MLSMR; B-score of Tl+ flux slope (higher = more flux/activation; lower = inhibition) at 10 µM; AID 1456, 2008; KCC2 cells, thallium flux FluoZin-2 fluorescence; 190,000 tested, 2.2% active;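 active means thallium flux slope and its plate-corrected score both differing from the plate sample mean at a set confidence after two filtering rounds, in either direction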;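 further: slope of fluorescence scaled to starting intensity during 10 to 20 s after thallium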
ROMK primary: ROMK potassium channel modulators, primary screen, cell-based, thallium flux, MLSMR library; Tet-inducible ROMK, thallium flux fluorescence; actives lie on both sides; AID 1918, 2009; B-score at 10 µM; ATP-sensitive inward rectifier potassium channel 1 (Homo sapiens), P48048; 130,000 tested, 2% active;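 active means signal ratio slope over the read window, or its plate-corrected B-score, at least 3 SD from the plate mean, either direction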;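 further: B-score of the F/F0 ratio slope over 7 to 12 s after thallium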
WT yeast gro inh: growth inhibition of WT strain, primary screen, mitochondrial fusion inhibitor project, WT and mutant strains, chemical genetic; mitochondrial fusion phenotypic screen; inhibition, % at 10 µM; 190,000 tested, 2.1% active; AID 1362, 2008; in the data active means inhibition above about 58%; tested in S. cerevisiae
* = called active by the depositor; i = inactive; nt = no result shown; [ ] = dose if it differs, or a comment.

SMILES | NCF1 inh | RBBP9 inh | 14-3-3 Bad PPI | KCC2 mod | ROMK primary | WT yeast gro inh
S=C(NCCc1ccccc1)N/N=C/c1ccccc1Cl | -6 | -17 | 12 | 2.5 | nt | 64*
COc1ccc(CN2CCNC(=O)C2CC(=O)NCCc2c[nH]c3ccccc23)c(OC)c1 (centres undefined) | -4 | -7 | -11 | 0.35 | nt | -3
COc1ccc(Cc2nnc(SCC(=O)N3CCCCC3)o2)cc1 | -13 | 1 | -15 | nt | nt | -10
COC(=O)c1c(C)noc1-c1snnc1C | -6 | -2 | -7 | 0.12 | nt | nt
CC(=O)c1c(C)[nH]c(C(=O)CSc2nnc(-c3ccc(Cl)cc3)n2CC2CCCO2)c1C (centres undefined) | -6 | -14 | 3 | 0.024 | -0.035 | 70*
CSc1nc(Cl)c(C#N)c(-c2ccc(C)cc2)n1 | -3 | -3 | 77* | -1.5 | nt | 6
Cc1nc2ccc(NC3=NCCCCC3)cc2s1 | 0 | 0 | 79* | -0.51 | nt | 7
COc1ccc(C(=O)Nc2cc(OC)c(NC(=O)c3ccco3)cc2OC)cc1 | 63* | -6 | -13 | -1 | nt | 12
CC(=O)Nc1ccc(S(=O)(=O)NNC(=O)c2cccc(Cl)c2)cc1 | 4 | -9 | 5 | 0.49 | 0.31 | 12
Cn1nccc1C(=O)Nc1ccc(Cl)cc1 | -8 | 1 | 1 | 1.5 | nt | 6
COc1cccc2sc(Nc3nc(-c4cc5ccccc5oc4=O)cs3)nc12 | -31 | -6 | 94*[fluorescence artefact?] | 0.6 | nt | -2
Cc1sc2nc(CSc3ncn[nH]3)[nH]c(=O)c2c1C | -12 | -4 | -1 | -1.3 | -0.36 | -8
CC(=O)Nc1ccc(NC(=S)NC(=O)c2cc3ccccc3o2)cc1 | -10 | -5 | -4 | 0.1 | nt | 15
c1ccc2c(c1)nc(CN1CCOCC1)n1c3ccccc3nc21 | -1 | -8 | -8 | -1.2 | -0.5 | 81*
CCOc1ccc(C(=O)Nc2ccc(N3CCCC3)cc2)cc1 | -89 | -7 | 85*[fluorescence artefact?] | nt | -0.14 | 2
Cn1[nH]c(C(F)(F)F)cc1=O | 1 | -8 | -3 | 0.087 | 1.4 | 5
N#CC(C#N)=C1C=C2C=C(N3CCOCC3)CCC2CC1 (centres undefined) | 65* | -5 | -6 | i | nt | -4
Cc1ccc(C)c(NC(=S)c2nc3ccccc3s2)c1 | -8 | -11 | -6 | 22* | nt | 16
Cc1cc(NC(=O)c2sccc2C)n(-c2nc3ccccc3[nH]2)n1 | -26 | -19 | -15 | 2.2 | -0.4 | 79*
CCn1c(=O)cc(OCC(=O)NCCCN2CC(C)CC(C)C2)c2ccccc21 (centres undefined) | 68* | 0 | -17 | 1.5 | nt | -49
O=C(NC(=S)Nc1nc2c(s1)CCCC2)c1ccccc1 | -15 | 0 | 10 | 11* | nt | 12
C#CCN(C)CC/C=C1\c2ccccc2CSc2ccccc21 | 2 | -3 | 59 | nt | 0.52 | 70*
Cc1onc(-c2ccccc2Cl)c1C(=O)Nc1sc2c(c1C(N)=O)CCC(C)C2 (centres undefined) | -25 | -7 | -4 | -2.3 | -0.044 | 69*
Cc1ccc(Sc2ccc(CN3CCCCC3)cc2[N+](=O)[O-])cc1 | 0 | 0 | 4 | -0.81 | -0.32 | 61*
O=C(CCc1nnc(COc2ccccc2)o1)NC1(c2ccccc2)CC1 | 0 | -5 | -8 | -0.6 | 0.12 | -8
SMILES | NCF1 inh | RBBP9 inh | 14-3-3 Bad PPI | KCC2 mod | ROMK primary | WT yeast gro inh
COc1ccc(-c2nnn(CC(=O)NCc3ccc4c(c3)OCO4)n2)cc1OC | 34* | 2 | 40 | 0.011 | 1.1 | -8
COC(=O)c1nnn(-c2nc(N3CCOCC3)nc(N3CCOCC3)n2)c1C | 0 | -4 | -10 | -0.47 | -0.021 | -12
Oc1c(Br)cc(Br)cc1/C=N/c1nc2c(s1)CCCC2 | -5 | 1 | 21 | nt | 0.68 | 10
S=C(Nc1ccc(Oc2ccccc2)cc1)NC1CCCC1 | -15 | -8 | -11 | -1.7 | -1.3 | 62*
O=C(/C=C/c1ccc(Cl)cc1Cl)Nc1ccncc1 | -12 | -4 | 5 | 0.35 | -0.83 | 40
CCCC1=C(C(=O)OCC)C(c2ccc(NC(C)=O)cc2)NC(=O)N1 (centres undefined) | 4 | 8 | 12 | 0.26 | -0.00071 | 61*
OCCNc1nc(Nc2cccc(O)c2)nc2ccccc12 | -15 | 7 | -1 | -0.53 | nt | nt
S=c1[nH]nc(COc2ccc3ccccc3c2)o1 | 1 | -8 | 46 | -5.7* | nt | -8
CC(C)CNC(=S)NC(=O)c1ccc([N+](=O)[O-])cc1 | -9 | -4 | 0 | 20* | -0.73 | 7
Cc1oc(-c2ccc3c(c2)OCCO3)cc1C(=O)NC(Cc1ccccc1)C(=O)O (centres undefined) | -6 | -5 | -12 | nt | nt | 0
O=c1[nH][nH]c(=S)n1C1CCCCC1 | 24 | -6 | -3 | 0.7 | nt | nt
Cc1cccc(C(=O)NC(=S)Nc2ccccc2C(F)(F)F)c1 | -18 | -10 | -10 | 19* | nt | -7
CC(C)C(OC(=O)c1cccs1)C(=O)NCc1ccccc1 (centres undefined) | -4 | -4 | -2 | -0.0023 | 0.64 | -14
O=C(NC(=S)NCCOCc1ccc(Cl)cc1)c1cccnc1 | -10 | -7 | 1 | 3.9 | -0.6 | 17
Oc1ccc(-c2nc3ccc4ccccc4c3c3c2CCC3)cc1O | -16 | -23 | 8 | 2.7 | nt | 6
O=c1/c(=C/c2ccc([N+](=O)[O-])cc2)sc2n1CCCN=2 | -4 | -4 | 80* | -0.021 | nt | 6
N#Cc1c(NC(=O)c2cccnc2)sc2c1CCC2 | -3 | -10 | nt | 0.085 | 1.9 | nt
Cc1sc2ncnc(NCC(c3ccco3)N(C)C)c2c1C (centres undefined) | -12 | -9 | 82* | -0.025 | -0.79 | 2
COc1ccc(C(=O)N2c3cc4c(cc3C(C)=CC2(C)C)OCO4)cc1 | -4 | 2 | 4 | 0.26 | nt | 60*
COCCCNC(=O)c1cccc(C(=O)NCCCOC)c1 | 30 | -6 | 3 | nt | 0.57 | 66*
